Experimental data taken from ChEMBL document CHEMBL1135374, “New series of aryloxypropanolamines with both human beta(3)-adrenoceptor agonistic activity and free radical scavenging properties” (2002).

Legend:
[1] = organism: Bos taurus; assay: Oxidation was assessed indirectly by measuring bovine serum albumin (BSA) thiol protection from the formation of thiobarbituric acid reactive substances (TBARs) by TBARs test at 500 uM; assay type: functional
Summary of the method: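 Plasma lipid peroxidation induced by Fenton-generated hydroxyl radicals (Fe2+/H2O2), with compound at the stated concentration. Thiobarbituric acid reactive substances quantified. Expressed as % protection relative to Trolox. Mean ± SEM, three experiments, ANOVA (p < 0.05).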

[2] = organism: Bos taurus; assay: Oxidation was assessed indirectly by measuring bovine serum albumin (BSA) thiol protection from the formation of thiobarbituric acid reactive substances (TBARs) by TBARs test at 10 uM; assay type: functional
[3] = system: COS-7; assay: CyclicAMP production in untransfected COS-7 cell control; assay type: functional
Summary of the method: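 Non-transfected COS-7 cells grown in DMEM/10% FBS at 37 °C, 5% CO2. Preincubated 30 min at 37 °C in serum-free DMEM/25 mM HEPES pH 7.5, then given 10 μM compound plus 0.24 mM IBMX and 0.1 μM propranolol for 20 min. cAMP in cold 5% TCA extract quantified by RIA, pmol/min/well.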

[4] = organism: Bos taurus; assay: Oxidation was assessed indirectly by measuring bovine serum albumin (BSA) thiol protection from the formation of thiobarbituric acid reactive substances (TBARs) by TBARs test at 100 uM; assay type: functional
[5] = target: Beta-3 adrenergic receptor (Homo sapiens) (UniProt P13945); assay: Beta adrenergic activity was determined by measuring cAMP production on human Beta3 adrenergic transfected COS-7 cells; assay type: functional, cell-based
Summary of the method: (§1)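 COS-7 cells in DMEM/10% FBS at 37 °C, 5% CO2, lipofected with human β3-receptor plasmid at 70-80% confluence, then grown 24 h. Cells preincubated 30 min at 37 °C in serum-free DMEM/25 mM HEPES pH 7.5, then exposed 20 min to 10 μM compound with 0.24 mM IBMX, with or without 0.1 μM propranolol. cAMP in TCA extract measured by RIA, expressed as pmol/min/well.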

[6] = target: Beta-3 adrenergic receptor (Homo sapiens) (UniProt P13945); assay: Beta adrenergic activity as cAMP production in human Beta3 adrenergic receptor expressing COS-7 cells with propranolol; assay type: functional, cell-based; summary of the method: as §1
[7] = organism: Bos taurus; assay: Oxidation was assessed indirectly by measuring bovine serum albumin thiol protection by using Ellman''s test at 500 uM; assay type: functional
Summary of the method: (§2)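 Hydroxyl radicals from Fenton reaction (Fe2+/H2O2) oxidize BSA. Remaining thiols measured by Ellman's test. Compound present at the stated concentration. Reported as % protection relative to Trolox. Mean ± SEM of three experiments, ANOVA (p < 0.05).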

[8] = organism: Bos taurus; assay: Oxidation was assessed indirectly by measuring bovine serum albumin(BSA) thiol protection from the formation of thiobarbituric acid reactive substances (TBARs) by TBARs test at 500 uM; assay type: functional
[9] = organism: Bos taurus; assay: Oxidation was assessed indirectly by measuring bovine serum albumin thiol protection by using Ellman''s test at 1 mM; assay type: functional; summary of the method: as §2
[10] = organism: Bos taurus; assay: Oxidation was assessed indirectly by measuring bovine serum albumin(BSA) thiol protection from the formation of thiobarbituric acid reactive substances (TBARs) by TBARs test at 100 uM; assay type: functional
[11] = organism: Bos taurus; assay: Oxidation was assessed indirectly by measuring bovine serum albumin (BSA) thiol protection by using Ellman''s test at 1 mM; assay type: functional; summary of the method: as §2
[12] = organism: Bos taurus; assay: Oxidation was assessed indirectly by measuring bovine serum albumin (BSA) thiol protection by using Ellman''s test at 500 uM; assay type: functional; summary of the method: as §2
[13] = organism: Bos taurus; assay: Oxidation was assessed indirectly by measuring bovine serum albumin(BSA) thiol protection from the formation of thiobarbituric acid reactive substances (TBARs) by TBARs test at 10 uM; assay type: functional

Beta-3 adrenergic receptor (Homo sapiens), sequence (P13945 whole entry, looked up): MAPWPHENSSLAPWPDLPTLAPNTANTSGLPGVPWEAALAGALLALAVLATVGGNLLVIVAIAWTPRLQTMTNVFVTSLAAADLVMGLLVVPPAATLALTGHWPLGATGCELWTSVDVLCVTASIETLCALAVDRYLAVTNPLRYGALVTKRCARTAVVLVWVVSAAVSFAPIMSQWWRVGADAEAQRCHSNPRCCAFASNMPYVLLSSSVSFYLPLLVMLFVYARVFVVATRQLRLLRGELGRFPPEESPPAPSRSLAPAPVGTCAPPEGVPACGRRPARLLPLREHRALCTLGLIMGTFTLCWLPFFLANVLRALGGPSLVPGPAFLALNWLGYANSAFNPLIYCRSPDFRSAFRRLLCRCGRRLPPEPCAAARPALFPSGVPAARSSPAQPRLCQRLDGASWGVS

Row | Structure (SMILES) | cAMP production (pM min-1 well-1) [5] | cAMP production (pM min-1 well-1) [6] | Protection [1] [%] | Protection [2] [%] | cAMP production [3] [pmol/min/well] | Protection [4] [%] | Protection [7] [%] | Protection [9] [%] | further results
1 | Cc1c(C)c2c(c(C)c1O)CCC(C)(C(=O)O)O2 (stereo not given) [TROLOX] |  |  |  | -21.4 |  |  | 31.4 | 75.2 | Protection [8]: 64.8%; Protection [10]: 7.6%
2 | Cc1c(C)c2c(c(C)c1O)CCC(C)(COc1ccc(NCC(O)COc3cccc4cnccc34)cc1)O2 (stereo not given) | 142 | 41.6 | 94.4 | 39.4 | 28.7 | 49.3 | 54.8 | 115.2 | 
3 | CC(C)(C)c1cc(CCCOc2ccc(NCC(O)COc3cccc4ncccc34)cc2)cc(C(C)(C)C)c1O (stereo not given) |  |  | 50.4 | 30.3 | 21.6 | 33.3 |  |  | Protection [11]: 120.3%; Protection [12]: 47.3%
4 | Cc1c(C)c2c(c(C)c1O)CCC(C)(COc1ccc(NCC(O)COc3cccc4[nH]c5ncccc5c34)cc1)O2 (stereo not given) |  |  | 75.5 | 44.3 |  | 53.6 |  |  | 
5 | COc1ccccc1OCCNCC(O)COc1cccc2[nH]c3ccccc3c12 (stereo not given) [CARVEDILOL] |  |  |  | 1 |  |  | 20 | -88.6 | Protection [8]: 6.2%; Protection [10]: -0.6%

More lines, main results first:

Row | cAMP production (pM min-1 well-1) [5] | cAMP production (pM min-1 well-1) [6] | Structure (SMILES) | Protection [1] [%] | Protection [2] [%] | cAMP production [3] [pmol/min/well] | Protection [4] [%] | Protection [7] [%] | Protection [9] [%] | further results
6 | 130 | 76.3 | CC(C)(C)c1cc(CCCOc2ccc(NCC(O)COc3cccc4cnccc34)cc2)cc(C(C)(C)C)c1O (stereo not given) | 49.3 | 43.6 | 24.9 | 32.8 |  |  | 
7 | 97.4 | 21.4 | CC(C)(C)c1cc(CCCOc2ccc(NCC(O)COc3ccc4cccnc4c3)cc2)cc(C(C)(C)C)c1O (stereo not given) |  |  | 23.3 |  |  |  | 
8 |  | 23.9 | CC(C)(C)c1cc(CCCOc2ccc(NCC(O)COc3ccc4ccncc4c3)cc2)cc(C(C)(C)C)c1O (stereo not given) |  |  | 26.9 |  |  |  | 
9 |  | 33.2 | Cc1c(C)c2c(c(C)c1O)CCC(C)(COc1ccc(NCC(O)COc3ccc4ccncc4c3)cc1)O2 (stereo not given) |  |  | 33 |  |  |  | 
10 |  | 22.3 | Cc1c(C)c2c(c(C)c1O)CCC(C)(COc1ccc(NCC(O)COc3cccc4[nH]c5ccccc5c34)cc1)O2 (stereo not given) |  |  | 31.5 |  |  |  | 
11 | 103 | 28.6 | Cc1c(C)c2c(c(C)c1O)CCC(C)(COc1ccc(NCC(O)COc3cccc4ncccc34)cc1)O2 (stereo not given) |  |  | 26.8 |  | 49.2 | 82.9 | Protection [13]: 37.8%; Protection [8]: 78.2%; Protection [10]: 64.6%
